# E-selectin induc: E-selectin induction in HUVECs, primary screen, imaging, HUVEC, immunofluorescence imaging, single point; hit rate 0.37% among 260,000; P16581; AID 686992, 2013; activation, % at 7.58 µM; normalized: neutral wells 0, TNF-alpha wells 100;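 active = mean E-selectin-positive cell signal at least 10% of the positive control, reached in at least 60% of replicates, without over 20% cell loss; inconclusive = no rule given, readout overlaps actives, possibly toxicity-flagged; inactive = the rest, including those meeting only one limit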
#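 Test system: HUVEC; input: 3,000 HUVEC/well; measured by: immunofluorescence imaging; read-out: % PE-positive cells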
# SIRT5 block: SIRT5 desuccinylase inhibitors, primary screen, biochemical, fluorescence imaging, single point, set 5 | Purified SirT5, succinyl-peptide AMC, trypsin-coupled fluorescence | inhibition, % at 15 µM | hit rate 1.1% among 330,000 | AID 652115, 2013; in the data active = inhibition above about 15%; inconclusive = no clear call, values can overlap the other calls
# Target sequence (Q9NXA8 whole entry, looked up): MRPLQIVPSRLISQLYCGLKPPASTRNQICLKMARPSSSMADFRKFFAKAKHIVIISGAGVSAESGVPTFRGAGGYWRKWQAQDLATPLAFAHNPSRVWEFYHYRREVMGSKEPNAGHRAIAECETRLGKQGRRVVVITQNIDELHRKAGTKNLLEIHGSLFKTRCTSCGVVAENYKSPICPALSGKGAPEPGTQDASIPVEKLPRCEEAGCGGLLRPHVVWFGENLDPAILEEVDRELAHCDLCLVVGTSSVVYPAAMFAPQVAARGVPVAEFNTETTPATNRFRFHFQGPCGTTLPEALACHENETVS
# DENV2 CPE rescue: inhibitors of DENV2 cytopathic effect, primary screen, cell-based, plate reader, single concentration | DENV2-infected cells, cytopathic effect rescue | CPE inhibition, % at 9.99 µM | hit rate 1.7% among 350,000 | AID 651640, 2012; in the data active = CPE inhibition above about 20%, passing the limit was not always enough; inconclusive = no clear call, values can overlap the other calls; tested in BHK-21 cells;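 also: 0% = median of neutral control wells and 100% = median of positive control wells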
# The depositor's hits bear a star; u = inconclusive; x = no result shown; ! = a repeat was not active. A selection: hits, their analogues and other compounds. The true share with any hit is near 2.8%.
SMILES,E-selectin induc,SIRT5 block,DENV2 CPE rescue
C[C@@H]1CN([C@@H](C)CO)C(=O)c2cc(NC(=O)CCCN(C)C)ccc2O[C@H]1CN(C)Cc1ccc2c(c1)OCO2,-1,8,5
CO[C@H]1O[C@H](CO)[C@@H](OC(=O)Nc2ccccc2-c2ccccc2)[C@H](OC(=O)Nc2ccccc2-c2ccccc2)[C@@H]1OC(=O)Nc1ccccc1-c1ccccc1,x,-3,-4
C[C@@H]1CN([C@@H](C)CO)C(=O)c2cc(Br)cnc2O[C@H]1CN(C)C(=O)C1CCCCC1,0,18*!,10
Cc1noc(C)c1NC(=O)Nc1ccc2c(c1)C(=O)N([C@@H](C)CO)C[C@H](C)[C@@H](CN(C)Cc1ccc(Cl)c(Cl)c1)OCCCC[C@@H](C)O2,0,11,-5
CN1C(=O)c2cc(NC(=O)c3ccc(F)c(F)c3)ccc2OC[C@H]2O[C@@H](CC(=O)Nc3ccc4c(c3)COC4)CC[C@@H]21,1,-1,u
COc1ccccc1NC(=O)N[C@H]1C=C[C@H](CC(=O)N[C@H](C)c2ccccc2)O[C@@H]1CO,0,-5,0
CC(C)NC(=O)N(C)C[C@H]1Oc2ccc(NS(=O)(=O)c3ccc(F)cc3)cc2C(=O)N([C@H](C)CO)C[C@H]1C,0,-4,u
Cc1ccc(S(=O)(=O)N[C@H]2CC[C@@H](CCn3cc(C(C)C)nn3)O[C@H]2CO)cc1,-1,25*,-13
CC(=O)c1ccc(OC(=O)Cc2cccc3ccccc23)cc1,1,26*,10
C[C@@H]1CN([C@@H](C)CO)S(=O)(=O)c2ccc(C#CC3CC3)cc2O[C@@H]1CN(C)S(C)(=O)=O,-1,-1,-7
C[C@@H]1CN([C@H](C)CO)C(=O)c2cc(NS(=O)(=O)c3ccccc3)ccc2O[C@@H]1CN(C)C(=O)Nc1ccc(F)cc1,0,-6,6
COc1ccc(S(=O)(=O)N(C)C[C@H]2Oc3ccc(NC(=O)NC(C)C)cc3C(=O)N([C@@H](C)CO)C[C@H]2C)cc1,0,x,x
CCC(=O)N1CCC2(CC1)Oc1ccc(Cl)cc1C(=O)C21CC(c2ccc(Cl)cc2)=NO1 (centres undefined),0,x,90*
COc1ccccc1-n1c(SCC(=O)O)nc2c(sc(=S)n2-c2ccccc2C)c1=O,43*,3,1
Cn1cnc(S(=O)(=O)N[C@@H]2CC[C@H](CC(=O)Nc3ccc(-c4ccccc4)cc3)O[C@@H]2CO)c1,0,0,u
Cc1ccc(C(=O)NCC(=O)Nc2ccc(S(=O)(=O)Nc3cc(C)nc(C)n3)cc2)cc1,x,2,56*
Cc1ccc(S(=O)(=O)N[C@@H]2CC[C@@H](CC(=O)NCCN3CCCCC3)O[C@@H]2CO)cc1,0,-5,0
CO[C@@H]1CN(C)C(=O)c2cc(NC(=O)C3CCC3)ccc2OC[C@@H](C)N(Cc2ccncc2)C[C@H]1C,0,-4,14
Cc1ccc(S(=O)(=O)N(C)C[C@H]2OCCCC[C@@H](C)Oc3ccc(NS(=O)(=O)c4ccc(F)cc4)cc3C(=O)N([C@@H](C)CO)C[C@H]2C)cc1,0,22*,-3
COC(=O)C1=C(C)N(Cc2ccc(Br)cc2)C(=S)NC1c1cccc(Br)c1 (centres undefined),0,-1,42*
NNC(=O)c1ccc(-c2ccccc2F)cc1,x,-3,27*
CCOc1cccc(CN2CCCC(N3CCN(c4cccc(Cl)c4)CC3)C2)c1O (centres undefined),x,69*,u
COC(=O)[C@@]1(Cc2ccc(F)cc2)[C@H]2c3cc(C(=O)N(C)C)n(Cc4ccccc4)c3C[C@H]2CN1C(=O)c1ccccc1,0,x,-6
COc1ccc(NC(=O)Nc2ccc3c(c2)CC(=O)N([C@H](C)CO)C[C@H](C)[C@H](CN(C)C(=O)Nc2ccc(F)cc2)O3)cc1,0,-1,11
CCC(=O)N1CCC2(CC1)CN(C(=O)c1cnccn1)[C@@H](CO)c1c2c2ccc(OC)cc2n1C,0,0,6
SMILES,E-selectin induc,SIRT5 block,DENV2 CPE rescue
O=C1COc2ccc(C(=O)COC(=O)CCSc3ccc(Cl)cc3)cc2N1,x,16*,-4
CC(C)CC#Cc1cnc2c(c1)C(=O)N([C@H](C)CO)C[C@H](C)[C@H](CN(C)C(=O)C1CCOCC1)O2,0,2,4
CC(=O)Nc1ccc(NC(=O)C2CCCN2C(=O)Nc2ccccc2[N+](=O)[O-])cc1 (centres undefined),4,21*,-8
CCN1C(=NCCN2CCOCC2)N[C@@H](c2ccccc2)C(C(=O)OC)=C1C,0,x,-4
CO[C@H](CN(C)C(=O)c1ccccc1F)[C@H](C)CN([C@H](C)CO)S(=O)(=O)c1ccc(C)cc1,0,-2,0
CO[C@@H]1CN(C)C(=O)c2cc(NS(=O)(=O)c3ccccc3F)ccc2OC[C@@H](C)NC[C@@H]1C,0,-1,-1
C[C@@H]1CCCCO[C@@H](CN(C)Cc2ccncc2)[C@H](C)CN([C@H](C)CO)C(=O)c2cc(NS(=O)(=O)c3ccc(F)cc3)ccc2O1,0,3,-2
O=S(=O)(O)c1cc(O)c2cc(Nc3ccccc3)ccc2c1,0,x,-2
COC(=O)C[C@@H]1C[C@H]2c3cc(NC(=O)Nc4ccccc4)ccc3O[C@H]2[C@@H](CO)O1,0,3,-7
C[C@H](CO)N1C[C@H](C)[C@H](CN(C)C(=O)Nc2cccc3ccccc23)Oc2ccc(NS(=O)(=O)c3ccc(Cl)cc3)cc2CC1=O,24,2,1
CN(C)CCCNc1oc(-c2ccc(Cl)cc2)nc1S(=O)(=O)c1ccccc1,0,-1,39*
Cc1ccc(S(=O)(=O)Nc2ccc3c(c2)C(=O)N([C@@H](C)CO)C[C@H](C)[C@H](CN(C)S(=O)(=O)c2c(C)noc2C)O3)cc1,0,-6,5
CCNC(=O)C[C@@H]1CC[C@@H]2[C@@H](COc3ccc(NC(=O)c4cccc(OC)c4)cc3C(=O)N2C)O1,0,2,4
C[C@@H]1CN([C@@H](C)CO)C(=O)c2cccc(NC(=O)C3CCCCC3)c2O[C@H]1CN(C)S(=O)(=O)c1ccc(F)cc1,0,-8,-8
COCC(=O)Nc1ccc2c(c1)C(=O)N(C)C[C@@H](OC)[C@@H](C)CN(Cc1cccc(F)c1)[C@H](C)CO2,0,8,-7
CCCC(=O)Nc1ccc2c(c1)C(=O)N(C)C[C@@H](OC)[C@H](C)CN(C(=O)c1ccccn1)[C@H](C)CO2,0,2,3
C[C@@H]1CN([C@H](C)CO)C(=O)c2cc(NC(=O)Nc3cccc4ccccc34)ccc2O[C@@H]1CN(C)Cc1ccc(C(=O)Nc2ccccc2N)cc1,6,15*,u
CCCNC(=O)N1CC2(CN(S(=O)(=O)c3ccc(OC)cc3)C2)c2c(n(C)c3cc(OC)ccc23)[C@H]1CO,-1,16*,17
C[C@H](NC(=O)C[C@H]1CC[C@@H](NC(=O)Nc2ccc3c(c2)OCO3)[C@@H](CO)O1)c1ccccc1,-1,1,4
C[C@@H]1CN([C@H](C)CO)C(=O)c2cc(NS(=O)(=O)c3ccc(F)cc3)ccc2O[C@@H](C)CCCCO[C@@H]1CN(C)Cc1ccncc1,0,3,34*
CNC[C@@H]1Oc2c(NS(=O)(=O)c3ccc(Cl)cc3)cccc2C(=O)N([C@H](C)CO)C[C@H]1C,0,-2,-6
C[C@H](CO)N1C[C@H](C)[C@H](CN(C)Cc2ccccc2)Oc2c(NS(=O)(=O)c3ccc(F)cc3)cccc2C1=O,0,1,104*
CCCNC(=O)N(C)C[C@H]1Oc2cc(C3=CCCCC3)ccc2S(=O)(=O)N([C@@H](C)CO)C[C@@H]1C,0,-3,13
CC1(NC(=O)c2cc(Cl)nc3ccccc23)CCS(=O)(=O)C1 (centres undefined),x,-3,54*
CC(C)(C)N1C(=O)c2ccc(C(=O)Nc3ccc(O)cc3)cc2C1=O,x,4,54*
